In brackets after ≈: the same amount, converted by molar mass. Activity calls are given as the source filed them. The rule behind the calls is not given here.
What was measured:
[1] = tested on: Escherichia coli; experiment: Antimicrobial activity against Escherichia coli ATCC 25922 after 24 to 48 hrs by two-fold broth microdilution method; assay type: functional
[2] = tested on: Enterococcus faecalis; experiment: Antimicrobial activity against Enterococcus faecalis ATCC 29212 after 24 to 48 hrs by two-fold broth microdilution method; assay type: functional
[3] = tested on: Staphylococcus aureus; experiment: Antimicrobial activity against multidrug-resistant Staphylococcus aureus VISA3 […] by two-fold broth microdilution method; assay type: functional
[4] = tested on: Enterobacter cloacae; experiment: Antimicrobial activity against Enterobacter cloacae ATCC 23355 after 24 to 48 hrs by two-fold broth microdilution method; assay type: functional
[5] = tested on: Staphylococcus aureus; experiment: Antimicrobial activity against Staphylococcus aureus ATCC 29213 after 24 to 48 hrs by two-fold broth microdilution method; assay type: functional
[6] = tested on: Candida albicans; experiment: Antimicrobial activity against Candida albicans ATCC 537Y after 48 hrs by two-fold broth microdilution method; assay type: functional
Summary of the method: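 Two-fold serial dilutions in RPMI 1640 per CLSI M27-A2. Stocks in DMSO/RPMI 1:20 v/v. Test range 1.0–64 µM. Inoculum set to 0.5 McFarland, then diluted in saline and RPMI 1640. Plates held at 35 °C for 48 h. MIC is the lowest concentration giving prominent growth reduction. Run in triplicate.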

[7] = tested on: Staphylococcus aureus; experiment: Antimicrobial activity against Staphylococcus aureus ATCC 29213 after 18 hrs by modified broth microdilution method; assay type: functional
Summary of the method: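 PGI90, the concentration giving 90% growth inhibition, fitted with an exponential growth curve from at least seven concentrations of the MIC assay. Inhibition % = [(Ac − Ap)/Ac] × 100 from A620 of drug-free control versus drug-treated culture. Checked by a modified broth microdilution (Phase 2).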

[8] = tested on: Serratia marcescens; experiment: Antimicrobial activity against Serratia marcescens ATCC 14576 after 24 to 48 hrs by two-fold broth microdilution method; assay type: functional
[9] = tested on: Klebsiella pneumoniae; experiment: Antimicrobial activity against Klebsiella pneumoniae ATCC 700603 after 24 to 48 hrs by two-fold broth microdilution method; assay type: functional
Summary of the method: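 Two-fold serial dilutions in cation-adjusted Mueller–Hinton broth per CLSI M100-S2. Stocks in DMSO/CAMH 1:10 v/v. Range 2.0–128 µM. Inoculum set to 0.5 McFarland, then diluted in saline and CAMH. Incubated at 35 °C for 18 h. MIC is the lowest concentration with no visible growth. Plates also read at 24 and 48 h as sterility control. Triplicate.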

[10] = tested on: Escherichia coli; experiment: Antimicrobial activity against Escherichia coli ATCC 25922 at 128 uM after 24 to 48 hrs by two-fold broth microdilution method; assay type: functional, organism-based
Summary of the method: (§1)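 Antibacterial microdilution in CAMH, inoculum 0.5 McFarland diluted in saline/CAMH, 35 °C for 18 h, with further reads at 24 and 48 h. Activity is scored at the maximum tested concentration, 128 µM. Triplicate.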

[11] = tested on: Staphylococcus aureus; experiment: Antimicrobial activity against Staphylococcus aureus ATCC 29213 at 128 uM after 24 to 48 hrs by two-fold broth microdilution method; assay type: functional, organism-based; summary of the method: as §1
[12] = tested on: Enterobacter cloacae; experiment: Antimicrobial activity against Enterobacter cloacae ATCC 23355 at 128 uM after 24 to 48 hrs by two-fold broth microdilution method; assay type: functional, organism-based; summary of the method: as §1
[13] = tested on: Enterococcus faecalis; experiment: Antimicrobial activity against Enterococcus faecalis ATCC 29212 at 128 uM after 24 to 48 hrs by two-fold broth microdilution method; assay type: functional, organism-based; summary of the method: as §1
[14] = tested on: Klebsiella pneumoniae; experiment: Antimicrobial activity against Klebsiella pneumoniae ATCC 700603 at 128 uM after 24 to 48 hrs by two-fold broth microdilution method; assay type: functional, organism-based; summary of the method: as §1
[15] = tested on: Candida albicans; experiment: Antimicrobial activity against Candida albicans ATCC 537Y at 64 uM after 48 hrs by two-fold broth microdilution method; assay type: functional, organism-based
Summary of the method: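 Single top concentration of the antifungal microdilution: RPMI 1640, inoculum 0.5 McFarland diluted in saline/RPMI, 35 °C for 48 h. Activity is judged at the highest tested level, 64 µM. Run in triplicate.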

[16] = tested on: Serratia marcescens; experiment: Antimicrobial activity against Serratia marcescens ATCC 14576 at 128 uM after 24 to 48 hrs by two-fold broth microdilution method; assay type: functional, organism-based; summary of the method: as §1

CCCc1ccc(C(=O)N/N=C/c2ccc([N+](=O)[O-])o2)cc1
MIC [1]: 64 µM (≈ 19.3 µg/mL)
MIC90 [1]: 69.8 µM (≈ 21 µg/mL)
MIC [2]: 64 µM (≈ 19.3 µg/mL)
MIC90 [2]: 73.2 µM (≈ 22.1 µg/mL)
MIC [3]: 2 µM (≈ 0.603 µg/mL)
MIC90 [4]: 69.8 µM (≈ 21 µg/mL)
MIC [5]: 2 µM (≈ 0.603 µg/mL)
MIC90 [5]: 2.56 µM (≈ 0.771 µg/mL)
MIC [6]: 32 µM (≈ 9.64 µg/mL)
MIC90 [6]: 42.1 µM (≈ 12.7 µg/mL)
log(1/MIC>90) [7]: 5.59
MIC [8]: 64 µM (≈ 19.3 µg/mL)
MIC90 [8]: 66.3 µM (≈ 20 µg/mL)
MIC [9]: 64 µM (≈ 19.3 µg/mL)
MIC90 [9]: 74.8 µM (≈ 22.5 µg/mL)

CC(=O)N1N=C(c2ccc(C(C)(C)C)cc2)OC1c1ccc([N+](=O)[O-])o1 (centres undefined)
Activity [10]: inactive
Activity [11]: inactive
Activity [12]: inactive
Activity [13]: inactive
Activity [14]: inactive
Activity [15]: inactive
Activity [16]: inactive

CCCOc1ccc(C2=NN(C(C)=O)C(c3ccc([N+](=O)[O-])o3)O2)cc1 (centres undefined)
Activity [10]: inactive
Activity [11]: inactive
Activity [12]: inactive
Activity [13]: inactive
Activity [14]: inactive
Activity [15]: inactive
Activity [16]: inactive

From ChEMBL document CHEMBL3259528, “Exploring 5-nitrofuran derivatives against nosocomial pathogens: synthesis, antimicrobial activity and chemometric analysis” (2014)
